Measured values reported in ChEMBL document CHEMBL4364345, “Synthesis and evaluation of 1,3,4-oxadiazole derivatives for development as broad-spectrum antibiotics” (Bioorg Med Chem, 2019).
Converted amounts (≈) assume the structure as drawn. The source made the active and inactive calls.

Assays:
Clostridium perfringens = test: Antimicrobial activity against Clostridium perfringens clinical isolate at 50 ug/disk incubated for 20 +/- 4 hrs by agar disk diffusion method; type: functional; conditions: read-out: DIZ
In short: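 Agar disk diffusion on MH agar with 5% horse blood (MHF), surface-seeded by swab from a 0.5 McFarland inoculum (about 10^8 CFU/ml). Cellulose discs received 10 μl of a 5 g/L DMSO solution (50 μg). A DMSO-only disc served as control. Anaerobic incubation at 35 ± 2 °C for 20 ± 4 h; growth-inhibition diameter measured in mm.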

Enterococcus faecium [1] = test: Antimicrobial activity against Enterococcus faecium AUS0004 at 50 ug/disk incubated for 20 +/- 4 hrs by agar disk diffusion method; type: functional; conditions: read-out: DIZ
In short: (§1)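 Agar disk diffusion on Mueller-Hinton agar swab-seeded from a 0.5 McFarland inoculum (about 10^8 CFU/ml). Cellulose discs got 50 μg compound (10 μl of 5 g/L in DMSO); a 10 μL DMSO disc was the control. Incubated aerobically at 35 ± 2 °C for 20 ± 4 h, then growth-inhibition diameters measured.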

Bacteroides fragilis = test: Antimicrobial activity against Bacteroides fragilis ATCC 25285 at 50 ug/disk incubated for 20 +/- 4 hrs by agar disk diffusion method; type: functional; conditions: read-out: DIZ
In short: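 Anaerobic disk diffusion: MH agar + 5% horse blood seeded from a 0.5 McFarland swab, with discs of 50 μg compound (10 μl of 5 g/L DMSO solution) and a DMSO control disc. Kept at 35 ± 2 °C under anaerobic conditions for 20 ± 4 h; inhibition diameters recorded.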

Escherichia coli [2] = test: Antimicrobial activity against Escherichia coli clinical isolate at 50 ug/disk incubated for 20 +/- 4 hrs by agar disk diffusion method; type: functional; conditions: read-out: DIZ; in short: as §1
Escherichia coli [3] = test: Antimicrobial activity against Escherichia coli ATCC 25922 at 50 ug/disk incubated for 20 +/- 4 hrs by agar disk diffusion method; type: functional; conditions: read-out: DIZ; in short: as §1
Klebsiella pneumoniae = test: Antimicrobial activity against Klebsiella pneumoniae clinical isolate at 50 ug/disk incubated for 20 +/- 4 hrs by agar disk diffusion method; type: functional; conditions: read-out: DIZ; in short: as §1
Morganella morganii = test: Antimicrobial activity against Morganella morganii EB6 clinical isolate at 50 ug/disk incubated for 20 +/- 4 hrs by agar disk diffusion method; type: functional; conditions: read-out: DIZ; in short: as §1
Proteus mirabilis = test: Antimicrobial activity against Proteus mirabilis clinical isolate at 50 ug/disk incubated for 20 +/- 4 hrs by agar disk diffusion method; type: functional; conditions: read-out: DIZ; in short: as §1
Proteus vulgaris = test: Antimicrobial activity against Proteus vulgaris clinical isolate at 50 ug/disk incubated for 20 +/- 4 hrs by agar disk diffusion method; type: functional; conditions: read-out: DIZ; in short: as §1
Pseudomonas aeruginosa = test: Antimicrobial activity against Pseudomonas aeruginosa clinical isolate at 50 ug/disk incubated for 20 +/- 4 hrs by agar disk diffusion method; type: functional; conditions: read-out: DIZ; in short: as §1
[4] = test system: Mycobacteroides abscessus; test: Antimicrobial activity against Mycobacterium abscessus clinical isolate at 50 ug/disk incubated for 4 days by agar disk diffusion method; type: functional; conditions: 96 h, read-out: DIZ
In short: (§2)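 On MH agar with 5% horse blood, a 0.5 McFarland inoculum was swabbed and discs with 50 μg compound (from 5 g/L in DMSO) were laid down, alongside a DMSO control disc. Incubation was humid and aerobic at 35 ± 2 °C for 4 days, then growth-inhibition diameters were measured.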

[5] = test system: Mycolicibacterium fortuitum; test: Antimicrobial activity against Mycobacterium fortuitum clinical isolate at 50 ug/disk incubated for 4 days by agar disk diffusion method; type: functional; conditions: 96 h, read-out: DIZ; in short: as §2
Staphylococcus aureus = test: Antimicrobial activity against Staphylococcus aureus ATCC 29213 by broth microdilution method; type: functional
In short: (§3)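 MICs were set by broth microdilution following EUCAST guidelines, from three independent experiments reported as values or ranges. MICs were measured only where disk-diffusion inhibition diameters were 9 mm or more.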

Listeria monocytogenes [6] = test: Antimicrobial activity against Listeria monocytogenes clinical isolate by broth microdilution method; type: functional; in short: as §3
[7] = test system: Mycobacteroides abscessus; test: Antimicrobial activity against Mycobacterium abscessus clinical isolate by broth microdilution method; type: functional; in short: as §3
[8] = test system: Mycolicibacterium fortuitum; test: Antimicrobial activity against Mycobacterium fortuitum clinical isolate by broth microdilution method; type: functional; in short: as §3
Enterococcus faecalis [9] = test: Synergistic antimicrobial activity against Enterococcus faecalis ATCC 29212 assessed as DIZ at 50 ug/disk incubated for 20 +/- 4 hrs in presence of erythromycin by agar disk diffusion method (reference value: 20 millimeter); type: functional; conditions: read-out: DIZ
Enterococcus faecalis [10] = test: Synergistic antimicrobial activity against Enterococcus faecalis ATCC 29212 assessed as DIZ at 50 ug/disk incubated for 20 +/- 4 hrs in presence of streptomycin by agar disk diffusion method (reference value: 18 millimeter); type: functional; conditions: read-out: DIZ
Enterococcus faecalis [11] = test: Synergistic antimicrobial activity against Enterococcus faecalis ATCC 29212 assessed as DIZ at 50 ug/disk incubated for 20 +/- 4 hrs in presence of gentamicin by agar disk diffusion method (reference value: 13 millimeter); type: functional; conditions: read-out: DIZ
Enterococcus faecium [12] = test: Synergistic antimicrobial activity against Enterococcus faecium AUS0004 assessed as DIZ at 50 ug/disk incubated for 20 +/- 4 hrs in presence of imipenem by agar disk diffusion method (reference value: 6 millimeter); type: functional; conditions: read-out: DIZ
Enterococcus faecium [13] = test: Synergistic antimicrobial activity against Enterococcus faecium AUS0004 assessed as DIZ at 50 ug/disk incubated for 20 +/- 4 hrs in presence of ampicillin by agar disk diffusion method (reference value: 6 millimeter); type: functional; conditions: read-out: DIZ
Enterococcus faecium [14] = test: Synergistic antimicrobial activity against Enterococcus faecium AUS0004 assessed as DIZ at 50 ug/disk incubated for 20 +/- 4 hrs in presence of streptomycin by agar disk diffusion method (reference value: 22 millimeter); type: functional; conditions: read-out: DIZ
Enterococcus faecium [15] = test: Synergistic antimicrobial activity against Enterococcus faecium AUS0004 assessed as DIZ at 50 ug/disk incubated for 20 +/- 4 hrs in presence of gentamicin by agar disk diffusion method (reference value: 17 millimeter); type: functional; conditions: read-out: DIZ
Listeria monocytogenes [16] = test: Synergistic antimicrobial activity against Listeria monocytogenes clinical isolate assessed as DIZ at 50 ug/disk incubated for 20 +/- 4 hrs in presence of moxalactam by agar disk diffusion method (reference value: 13 millimeter); type: functional; conditions: read-out: DIZ
Listeria monocytogenes [17] = test: Synergistic antimicrobial activity against Listeria monocytogenes clinical isolate assessed as DIZ at 50 ug/disk incubated for 20 +/- 4 hrs in presence of ofloxacin by agar disk diffusion method (reference value: 19 millimeter); type: functional; conditions: read-out: DIZ
HCT-116 = test: Cytotoxicity against human HCT116 cells assessed as decrease in cell viability in MTT assay; type: cell-based
In short: (§4)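 Cell viability was measured by MTT on a robotic screening platform. Residual viability was expressed as a percentage of the mean viable cells in DMSO-treated controls. Under 25-30% viability was considered cytotoxic, and IC50 values were derived.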

PC-3 = test: Cytotoxicity against human PC3 cells assessed as decrease in cell viability in MTT assay; type: cell-based; in short: as §4
[18] = Cytotoxicity against human NHFB cells assessed as decrease in cell viability in MTT assay; type: cell-based; in short: as §4
Escherichia coli [19] = test: Antimicrobial activity against Escherichia coli BW25113 at 10 mM/disk incubated for 20 +/- 4 hrs by agar disk diffusion method; type: functional; conditions: read-out: DIZ
Escherichia coli [20] = test: Antimicrobial activity against Escherichia coli BW25113 by broth microdilution method; type: functional
In short: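 MIC by broth microdilution per EUCAST guidelines, in E. coli BW25113 and its previously described deletion derivative.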

Escherichia coli [21] = test: Antimicrobial activity against TolC deficient Escherichia coli BW25113 by agar disk diffusion method; type: functional
Escherichia coli [22] = test: Antimicrobial activity against ssrA-TolC deficient Escherichia coli BW25113 by agar disk diffusion method; type: functional
Escherichia coli [23] = test: Bactericidal activity against TolC deficient Escherichia coli BW25113 by broth microdilution method; type: functional

Structure (SMILES) | zone of inhibition at 50 µg/disc (Clostridium perfringens) [mm] | zone of inhibition at 50 µg/disc (Enterococcus faecium [1]) [mm] | zone of inhibition at 50 µg/disc (Bacteroides fragilis) [mm] | zone of inhibition at 50 µg/disc (Escherichia coli [2]) [mm] | zone of inhibition at 50 µg/disc (Escherichia coli [3]) [mm] | zone of inhibition at 50 µg/disc (Klebsiella pneumoniae) [mm] | zone of inhibition at 50 µg/disc (Morganella morganii) [mm] | zone of inhibition at 50 µg/disc (Proteus mirabilis) [mm] | zone of inhibition at 50 µg/disc (Proteus vulgaris) [mm] | zone of inhibition at 50 µg/disc (Pseudomonas aeruginosa) [mm] | zone of inhibition at 50 µg/disc [4] [mm] | zone of inhibition at 50 µg/disc [5] [mm] | MIC (Staphylococcus aureus) [µg/mL] | MIC (Listeria monocytogenes [6]) [µg/mL] | MIC [7] | MIC [8] [µg/mL] | zone of inhibition at 50 µg/disc (Enterococcus faecalis [9]) [mm] | zone of inhibition at 50 µg/disc (Enterococcus faecalis [10]) [mm] | zone of inhibition at 50 µg/disc (Enterococcus faecalis [11]) [mm] | zone of inhibition at 50 µg/disc (Enterococcus faecium [12]) [mm] | further results
O=C(Nc1nnc(-c2ccc(C(F)(F)F)cc2)o1)c1cccc(Cl)c1 | 11 | 21 | 11 | 6 | 6 | 6 | 6 | 6 | 6 | 6 | 9 | 23 | 2 (≈ 5.44 µM) | 8 (≈ 21.8 µM) | 32 to 64 µg/mL (≈ 87 to 174 µM) | 16 to 32 (≈ 43.5 to 87 µM) | 24 | 24 | 23 | 24 | zone of inhibition at 50 µg/disc (Enterococcus faecium [13]): 24 mm; zone of inhibition at 50 µg/disc (Enterococcus faecium [14]): 26 mm; zone of inhibition at 50 µg/disc (Enterococcus faecium [15]): 25 mm; zone of inhibition at 50 µg/disc (Listeria monocytogenes [16]): 33 mm; zone of inhibition at 50 µg/disc (Listeria monocytogenes [17]): 29 mm; IC50 (HCT-116): 10 µM; IC50 (PC-3): 17 µM; IC50 [18]: > 25 µM; zone of inhibition at 10000 µM (Escherichia coli [19]): 6 mm; MIC (Escherichia coli [20]): > 128 µM; diameter of the inhibition zone (DIZ) (Escherichia coli [21]): 21.3 mm; diameter of the inhibition zone (DIZ) (Escherichia coli [22]): 22.3 mm; MBC (Escherichia coli [23]): 16 µM (≈ 5.88 µg/mL)
O=C(Nc1ncc(-c2ccc(F)cc2)o1)c1ccc(Cl)cc1 | 6 | 12 | 8 | 6 | 8 | 6 | 6 | 6 | 10 | 6 | 7 | 12 | 0.5 to 4 (≈ 1.58 to 12.6 µM) | 32 to 64 (≈ 101 to 202 µM) | inactive | 32 to 64 (≈ 101 to 202 µM) | 20 | 19 | 16 | 13 | zone of inhibition at 50 µg/disc (Enterococcus faecium [13]): 13 mm; zone of inhibition at 50 µg/disc (Enterococcus faecium [14]): 21 mm; zone of inhibition at 50 µg/disc (Enterococcus faecium [15]): 18 mm; zone of inhibition at 50 µg/disc (Listeria monocytogenes [16]): 17 mm; zone of inhibition at 50 µg/disc (Listeria monocytogenes [17]): 15 mm; IC50 (HCT-116): 2 µM; IC50 (PC-3): 2 µM; IC50 [18]: > 25 µM; zone of inhibition at 10000 µM (Escherichia coli [19]): 6 mm; MIC (Escherichia coli [20]): > 128 µM; diameter of the inhibition zone (DIZ) (Escherichia coli [21]): 11.33 mm; diameter of the inhibition zone (DIZ) (Escherichia coli [22]): 13 mm
